Sampled rows, rich in hits. Any-hit rate of the full collection: about 2.8%.
p-CIP stab down = p/CIP-EGFP fusion destabilizers, primary screen, fluorescence, F442A cells. Q05BA5. 16 h. decrease of EGFP signal, % at 10 µM. hit rate 0.01% among 290,000. AID 1984, 2009;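 active = EGFP signal decrease of at least 30% at 10 µM or well 3 SD below plate mean, unless failing retest; inactive = the rest, including hits failing retest or dose response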
UBC13 inh = UBC13 polyubiquitin chain formation inhibitors, primary screen, biochemical, TR-FRET, uHTS. inhibition, % at 20 µM. AID 485273, 2010. hit rate 0.47% among 330,000. Ubiquitin-conjugating enzyme E2 N (Homo sapiens), P61088; in the data active = inhibition above about 45%, passing the limit was not always enough; inconclusive = no clear call, values can overlap the other calls
Target sequence (P61088 whole entry, looked up): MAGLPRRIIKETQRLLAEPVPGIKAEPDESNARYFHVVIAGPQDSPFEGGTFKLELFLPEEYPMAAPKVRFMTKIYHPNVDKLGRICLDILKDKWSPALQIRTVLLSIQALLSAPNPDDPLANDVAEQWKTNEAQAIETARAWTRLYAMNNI
AI-2 QS mod = Vibrio harveyi AI-2 quorum sensing modulators, primary screen, JMH597 strain, luminescence/OD600 ratio. Vibrio harveyi JMH597 AI-2 luminescence/OD600 ratio, 9 h; active compounds read low; strain lacks LuxN and CqsS sensors; 0 = neutral-control median. activity change, % at 7.5 µM. AID 2094, 2009. hit rate 0.4% among 300,000; in the data active = activity change below about -75%, passing the limit was not always enough; inconclusive = no clear call, values can overlap the other calls;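 note: luminescence divided by OD600 gain over 9 h not by final OD600 alone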
PP1 counter = PP1-alpha phosphatase inhibitors, primary screen, counter-screen for PP5 inhibitor project, biochemical, fluorescence, OMFP substrate, single point; Serine/threonine-protein phosphatase PP1-alpha catalytic subunit (Homo sapiens), P62136; purified PP1alpha; inhibition, % at 6.7 µM; hit rate 0.9% among 320,000; AID 2235, 2010;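 active = inhibition above the mean inhibition of all tested compounds plus 3 SD, computed separately for each screening campaign, cut at about 15% in these data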
Target sequence (P62136 whole entry, looked up): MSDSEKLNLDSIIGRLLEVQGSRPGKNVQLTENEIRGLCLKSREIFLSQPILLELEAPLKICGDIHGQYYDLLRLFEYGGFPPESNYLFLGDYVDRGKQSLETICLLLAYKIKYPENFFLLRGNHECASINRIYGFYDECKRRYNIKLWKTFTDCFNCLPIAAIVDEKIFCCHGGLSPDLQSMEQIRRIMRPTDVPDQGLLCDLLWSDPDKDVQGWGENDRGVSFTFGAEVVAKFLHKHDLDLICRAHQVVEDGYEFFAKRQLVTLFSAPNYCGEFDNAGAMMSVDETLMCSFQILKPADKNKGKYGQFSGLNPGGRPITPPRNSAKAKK
T cruzi inh = inhibitors of intracellular T. cruzi growth, primary screen, luminescence, NIH3T3 host cells. T. cruzi beta-gal in NIH3T3, 90 h. inhibition, % (concentration not given with the values). hit rate 1.4% among 300,000. AID 1885, 2009;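 active = mean inhibition across valid replicates above about 55%, limit read from the data; inconclusive = mean below that limit but half or more replicates reach it; inactive = mean below it, under half of replicates reach it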;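 note: signal also drops with host cell toxicity which is not excluded here; 0% = plate median of DMSO wells and 100% = zero luminescence signal; higher percent means less beta-gal luminescence so fewer parasites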
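System: NIH/3T3 fibroblasts plus reporter T. cruzi. Medium: DMEM plus 2% FBS. Probe or stimulus: 5000 reporter trypomastigotes per well. Compound: single 50 nL compound addition per well in DMSO. Incubation: co-culture of at least 90 h after 3 h attachment. Detection: GalScreen β-gal luminescence, detergent lysis, 60 min. Evaluation: parasite load inhibition, %.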
The depositor's hits bear a star; ? = inconclusive; nt = not tested or not shown.

SMILES	p-CIP stab down	UBC13 inh	AI-2 QS mod	PP1 counter	T cruzi inh
CCCOc1cccc(CN2CCCCC2c2cccnc2)c1 (stereo unspecified)	5.6	3.9	1.5	-2.0	55.1*
O=C1C(Cl)=C(NCCN2CCCCC2)C(=O)c2ccccc21	nt	-319.0	23.3	-4.3	67.2*
CCN(CC(=O)Nc1ccc(OC)c(OC)c1)CC(=O)Nc1ccccc1C(F)(F)F	6.7	3.4	-2.6	-3.5	-6.2
COc1ccc(Nc2ccc3c(c2)=NC2(CCCCC2)[N+]=3[O-])cc1	-29.5	-270.6	35.0	3.0	58.4*
O=C(CC(Sc1ccc(Br)cc1)C(=O)O)c1ccc(F)cc1 (stereo unspecified)	-15.0	-10.1	0.6	0.8	72.6*
COc1ccc(/C=C/c2cc(-c3ccc(C)cc3)o[n+]2C)cc1	-19.1	11.7	16.9	0.8	59.0*
CN1Cc2cccc3c2C(Cc2ccccc2S3)C1 (stereo unspecified)	-9.1	0.2	11.9	3.6	58.4*
Cc1cc(F)ccc1NC(=O)c1cc(S(=O)(=O)N2CCOCC2)cn1C	-12.2	3.0	23.5	-2.7	1.5
S=C(Nc1ccccc1)N1CCn2cccc2C1c1cccnc1 (stereo unspecified)	2.4	-2.8	-6.3	0.8	31.3
CSc1nc(NCC(C)O)c2c3c(sc2n1)CN(C)CC3 (stereo unspecified)	-11.8	9.5	10.7	-1.5	10.5
COc1ccc(-c2csc(NC(=O)CSc3nc4ccccc4c(=O)[nH]3)n2)cc1	-5.2	2.0	13.0	17.0*	-1.0
C[C@@H]1CC[C@@]2(O[C@@H](CCO)C[C@H](O)[C@H]2O)O1	nt	-6.0	15.6	-2.2	-12.2
CC1(C)C2CCC1(C)C(OCC[N+](C)(C)CC(=O)OC1CCCCC1)C2 (stereo unspecified)	-11.3	35.3	3.9	0.8	63.1*
COc1cc(/C=N/Nc2nc(Nc3ccccc3)nc(N3CCOCC3)n2)ccc1OC(=O)c1ccco1	-8.9	-1.8	2.1	3.1	62.3*
Cn1cnnc1SCC(=O)NCCc1ccccc1	4.8	-5.4	13.4	-1.1	-9.2
O=C(Nc1ccncc1)c1ccc(Cl)c(Cl)c1	-8.3	3.2	-0.9	-0.1	61.8*
Cc1ccc(O)c(NC2=C(Cl)C(=O)N(Cc3ccccc3)C2=O)c1	-1.0	nt	-13.7	nt	58.1*
CCOC(=O)N1CCN(S(=O)(=O)c2ccc(C(=O)N(CCCN(C)C)c3nc4ccc(CC)cc4s3)cc2)CC1	-1.8	16.3	13.9	7.9	37.0
CC(=O)N(/N=C/c1ccc(C)cc1)c1nc(CCl)cs1	-23.0	1.3	-2.9	-0.8	-4.1
COc1cc(CNCc2c[nH]c3ccccc23)cc(OC)c1	-9.7	6.5	-2.6	4.8	78.0*
O=C(O)c1cn(-c2ccc(F)cc2)c2cc(Cl)c(F)cc2c1=O	2.2	11.0	-29.9	1.6	-1.7
CCS(=O)(=O)c1ncc(Cl)c(C(=O)Nc2ccc(S(=O)(=O)N3CCC(C)CC3)cc2)n1	-24.0	-10.2	30.6	4.6	62.0*
O=C(N[C@@H]1CCC(=O)N(CC[C@H](Sc2ccc(Br)cc2)c2ccccc2)CC1)OCc1ccccc1	nt	-0.9	nt	15.6*	nt
COc1ccc(NC(=O)CC2C(=O)N(CCc3ccccc3)C(=S)N2Cc2cccnc2)cc1 (stereo unspecified)	-7.9	3.1	23.3	4.0	63.1*
Cn1c(SCC(=O)c2ccccc2)nnc1-c1ccncc1	-7.3	5.8	18.8	-0.8	-5.5
SMILES	p-CIP stab down	UBC13 inh	AI-2 QS mod	PP1 counter	T cruzi inh
O=[N+]([O-])c1ccc(S(=O)(=O)NCCS(=O)(=O)N2CCN(c3ccccc3)CC2)cc1	7.7	2.2	33.1	0.5	56.1*
Cc1nc(N2CCCCC2)c2c(C)c(C(=O)Nc3cccc(C(F)(F)F)c3)sc2n1	-4.4	37.0	2.7	3.7	64.6*
CCC(=O)NC(c1ccc(Cl)cc1Cl)c1ccc2cccnc2c1O (stereo unspecified)	-65.1	-14.8	30.7	15.0	66.6*
CC(Nc1nc(-c2ccncc2)nc2ccccc12)c1ccccc1 (stereo unspecified)	-7.6	24.1	8.2	1.6	61.3*
CSc1ncccc1C(=O)OCC(=O)c1ccc(Br)s1	15.1	7.2	3.2	2.1	-0.7
NC(=O)C(c1ccc(Cl)cc1)c1ccc(Sc2ccc(Cl)cc2)nn1 (stereo unspecified)	-0.2	-1.8	-83.5*	-1.0	12.4
CCOc1cc(CNc2ccc(N(C)C)cc2)cc(Br)c1OCC(=O)NC(C)(C)C	-21.7	-8.2	43.6	2.5	50.0
COc1ccccc1N1N=C(c2ccc([N+](=O)[O-])cc2)CC1c1ccccc1 (stereo unspecified)	-517.5	-70.5	15.3	-1.4	31.6
CCOC(=O)CSc1ncc(OC)c(Sc2ccc(OC)cc2)n1	-6.6	6.7	18.0	-0.3	-14.5
COc1cccc(C2CC(c3cccs3)=NN2S(C)(=O)=O)c1 (stereo unspecified)	-17.3	1.1	27.9	-1.1	-5.3
NC(=O)NCCCC(NC(=O)c1ccc(C#CC2(O)CCCCC2)cc1)C(=O)O (stereo unspecified)	-12.4	0.0	21.0	1.1	6.0
CC1CCN(S(=O)(=O)c2ccc(NC(=O)Cn3nnc(-c4ccccc4)n3)cc2)CC1	-8.9	-3.0	20.0	17.2*	49.3
Cc1cccc2sc(N(CCCN(C)C)C(=O)c3cc4ccccc4oc3=O)nc12	-14.2	8.2	4.0	1.0	46.1
c1ccc(CN2CCN(C(c3ccccc3)c3ccccc3)CC2)cc1	3.1	4.8	17.2	7.0	18.8
N#C/C(=C(/O)c1ccc([N+](=O)[O-])s1)c1nc2ccccc2[nH]1	-15.9	-54.7	15.0	-3.6	54.7*
Cc1ccc(Sc2cc(C(=O)NCCCN(C)C)c3ccccc3n2)cc1	10.8	-0.3	28.3	0.2	56.0*
CCOC(=O)C1=CN(CC2CCCO2)C=C(C(=O)OCC)C1c1ccccc1C(F)(F)F (stereo unspecified)	12.5	2.8	17.8	1.2	27.3
CCN1CCN(c2ccc(S(=O)(=O)N3CCOCC3)cc2NC(=O)C(C)Oc2ccc(F)cc2)CC1 (stereo unspecified)	nt	1.5	nt	3.4	nt
O=C(Nc1ccc2ccccc2c1)c1cn(-c2ccccc2)nc1-c1cccs1	-0.7	-15.5	6.9	6.7	59.5*
COc1ccc(NC(=O)CN(C)C(=O)/C=C/c2cn(-c3ccccc3)nc2-c2ccc(F)cc2)cc1	nt	-6.1	14.0	-9.9	16.6
COc1cccc(NC(=O)NCCc2ccc(Cl)cc2)c1	8.7	7.2	3.8	-0.9	21.6
COc1cc(OC)c2nc(C)c3c(c2c1)N(c1ccc(O)cc1)CC3	-9.8	nt	5.5	1.2	82.9*
Cc1ccc(SCc2ccc(C(=O)Nc3cccc([N+](=O)[O-])c3C)cc2)cc1	-5.0	-13.3	26.6	0.8	59.5*
CC(C)C(C(=O)O)N1C(=O)/C(=C/c2cccn2C)SC1=S (stereo unspecified)	-19.7	nt	nt	-6.4	nt

Bioassay records as filed in PubChem.
